Experiments:
Type in all cases: functional
786-0 = assay: Growth inhibition of human 786-0 cells assessed as cell growth at 10 uM after 48 hrs by sulforhodamine B assay; details: 786-0, 48 h, read-out: Activity
Procedure, shortened: (§1)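 NCI-60 single-dose screen at 10 µM: cells in RPMI 1640 with 5% FBS, preincubated 24 h, then exposed 48 h at 37 °C. TCA fixation (16% final for suspension cells), SRB staining, absorbance 515 nm. Percent growth relative to time-zero and untreated control plates; negative values indicate cell kill.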

[1] = Growth inhibition of human NCI-ADR-RES cells assessed as cell growth at 10 uM after 48 hrs by sulforhodamine B assay; details: read-out: Activity
Procedure, shortened: (§2)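 Single-dose NCI-60 screen: adherent cells in RPMI 1640 with 5% FBS were exposed to 10 µM for 48 h at 37 °C after a 24 h preincubation. They were fixed in situ with cold TCA (10% final), stained with 0.4% SRB in 1% acetic acid, solubilized in 10 mM Tris base, and read at 515 nm. Percent growth was taken relative to time-zero and control plates.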

UACC-257 = assay: Growth inhibition of human UACC257 cells assessed as cell growth at 10 uM after 48 hrs by sulforhodamine B assay; details: UACC-257, 48 h, read-out: Activity
Procedure, shortened: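 Single-dose NCI-60 test at 10 µM. Cells were grown in RPMI 1640 with 5% FBS and 2 mM L-glutamine, preincubated 24 h, with T0 plates TCA-fixed. Exposure was 48 h at 37 °C, 5% CO2. Cells were fixed with cold TCA (final 10%, 4 °C, 60 min), stained with SRB and read at 515 nm. Percent growth was taken relative to T0 and untreated control; negative values denote cell kill.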

M14 = assay: Growth inhibition of human M14 cells assessed as cell growth at 10 uM after 48 hrs by sulforhodamine B assay; details: M14, 48 h, read-out: Activity; procedure, shortened: as §1
Malme-3M = assay: Growth inhibition of human MALME-3M cells assessed as cell growth at 10 uM after 48 hrs by sulforhodamine B assay; details: read-out: Activity; procedure, shortened: as §2
LOX IMVI = assay: Growth inhibition of human LOXIMVI cells assessed as cell growth at 10 uM after 48 hrs by sulforhodamine B assay; details: read-out: Activity; procedure, shortened: as §1
SF-268 = assay: Growth inhibition of human SF268 cells assessed as cell growth at 10 uM after 48 hrs by sulforhodamine B assay; details: SF-268, 48 h, read-out: Activity; procedure, shortened: as §2
KM12 = assay: Growth inhibition of human KM12 cells assessed as cell growth at 10 uM after 48 hrs by sulforhodamine B assay; details: KM12, 48 h, read-out: Activity; procedure, shortened: as §1
NCI-H460 = assay: Growth inhibition of human NCI-H460 cells assessed as cell growth at 10 uM after 48 hrs by sulforhodamine B assay; details: NCI-H460, 48 h, read-out: Activity; procedure, shortened: as §2
HOP-62 = assay: Growth inhibition of human HOP62 cells assessed as cell growth at 10 uM after 48 hrs by sulforhodamine B assay; details: HOP-62, 48 h, read-out: Activity; procedure, shortened: as §1
RXF 393 = assay: Growth inhibition of human RXF393 cells after 48 hrs by sulforhodamine B assay; details: RXF 393, 48 h
Procedure, shortened: (§3)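 NCI-60 panel cells grown in RPMI 1640 with 5% FBS and 2 mM L-glutamine, seeded at 5000–40,000 cells/well and preincubated 24 h. Five 10-fold dilutions (0.001–100 µM) from DMSO stocks were added for 48 h at 37 °C. Adherent cells were fixed with cold TCA (10% final) for 60 min at 4 °C, stained with 0.4% SRB, and read at 515 nm. GI50 was set where 100×(T−T0)/(C−T0)=50.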

CAKI-1 = assay: Growth inhibition of human CAKI-1 cells after 48 hrs by sulforhodamine B assay; details: CAKI-1, 48 h
Procedure, shortened: (§4)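 NCI-60 screen: cells in RPMI 1640 with 5% FBS and 2 mM glutamine, 5000–40,000 cells/well, preincubated 24 h. Five concentrations (10-fold dilutions; 100 to 0.001 µM) applied for 48 h at 37 °C. TCA fixation, SRB stain, absorbance at 515 nm. Time-zero plates included; GI50 where 100×(T−T0)/(C−T0)=50.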

OVCAR-5 = assay: Growth inhibition of human OVCAR5 cells after 48 hrs by sulforhodamine B assay; details: OVCAR-5, 48 h; procedure, shortened: as §3
OVCAR-4 = assay: Growth inhibition of human OVCAR4 cells after 48 hrs by sulforhodamine B assay; details: OVCAR-4, 48 h; procedure, shortened: as §3
SF-295 = assay: Growth inhibition of human SF295 cells after 48 hrs by sulforhodamine B assay; details: SF-295, 48 h; procedure, shortened: as §3
HCT-15 = assay: Growth inhibition of human HCT15 cells after 48 hrs by sulforhodamine B assay; details: HCT-15, 48 h; procedure, shortened: as §4
NCI-H522 = assay: Growth inhibition of human NCI-H522 cells after 48 hrs by sulforhodamine B assay; details: NCI-H522, 48 h; procedure, shortened: as §3
NCI-H322M = assay: Growth inhibition of human NCI-H322M cells after 48 hrs by sulforhodamine B assay; procedure, shortened: as §3
HOP-92 = assay: Growth inhibition of human HOP92 cells after 48 hrs by sulforhodamine B assay; details: HOP-92, 48 h; procedure, shortened: as §4
[2] = Growth inhibition of human EKVX cells after 48 hrs by sulforhodamine B assay; procedure, shortened: as §4
SR = assay: Growth inhibition of human SR cells after 48 hrs by sulforhodamine B assay
Procedure, shortened: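 Suspension leukemia line in RPMI 1640 with 5% FBS and 2 mM L-glutamine, NCI-60 five-dose format ([…]), 48 h at 37 °C. Settled cells were fixed with 80% TCA (final 16%), stained with SRB and read at 515 nm. GI50 is where 100×(T−T0)/(C−T0)=50, with T0 measured at dosing.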

RPMI-8226 = assay: Growth inhibition of human RPMI8226 cells after 48 hrs by sulforhodamine B assay; details: RPMI-8226, 48 h
Procedure, shortened: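 NCI-60 suspension lines in RPMI 1640 with 5% FBS and 2 mM L-glutamine, preincubated 24 h. A five-concentration 10-fold series (0.001–100 µM) was given for 48 h at 37 °C. Settled cells were fixed with 80% TCA (16% final), stained with SRB, and read at 515 nm. GI50 was taken where 100×(T−T0)/(C−T0)=50, with T0 plates fixed at drug addition.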

HL-60(TB) = assay: Growth inhibition of human HL-60(TB) cells after 48 hrs by sulforhodamine B assay; details: HL-60, 48 h
Procedure, shortened: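 HL-60(TB) cells (suspension) grown in RPMI 1640 with 5% FBS and 2 mM L-glutamine. They were plated and preincubated for 24 h, with T0 plates fixed at that point. Drug was given at five 10-fold dilutions for 48 h at 37 °C. Settled cells were fixed with TCA (16% final), stained with 0.4% SRB in 1% acetic acid and read at 515 nm. GI50 was taken where 100×(T−T0)/(C−T0)=50.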

K562 = assay: Growth inhibition of human K562 cells assessed as cell growth at 10 uM after 48 hrs by sulforhodamine B assay; details: K562, 48 h, read-out: Activity; procedure, shortened: as §1

SMILES | growth at 10 µM (786-0) | growth at 10 µM [1] | growth at 10 µM (UACC-257) | growth at 10 µM (M14) | growth at 10 µM (Malme-3M) | growth at 10 µM (LOX IMVI) | growth at 10 µM (SF-268) | growth at 10 µM (KM12) | growth at 10 µM (NCI-H460) | growth at 10 µM (HOP-62) | growth at 10 µM (K562) | also measured
CC(C)=CCC/C(C)=C/CC/C(C)=C/CC[C@]1(C)CCc2c3c(c(C)c(C)c2O1)OCN(CCCCCCCCO)C3 | 59.8% | 66.6% | 119% | -24% | 71.7% | -80.1% | 54.9% | 15.7% | 9.26% | 63.2% |  | GI50 (RXF 393): 2.45 µM; GI50 (CAKI-1): 4.38 µM; GI50 (OVCAR-5): 2.83 µM; GI50 (OVCAR-4): 2.81 µM; GI50 (SF-295): 3.16 µM; GI50 (HCT-15): 3.32 µM; GI50 (NCI-H522): 2.91 µM; GI50 (NCI-H322M): 2.7 µM; GI50 (HOP-92): 2.17 µM; GI50 [2]: 3.04 µM; GI50 (SR): 2.65 µM; GI50 (RPMI-8226): 3.13 µM; GI50 (HL-60(TB)): 3.44 µM
CC(C)=CCC/C(C)=C/CC/C(C)=C/CC[C@]1(C)CCc2c3c(c(C)c(C)c2O1)OCN(CCCCCCCCCCCCO)C3 | 110% | 97.9% | 104% | 113% | 101% | 100% | 116% | 90.4% | 103% | 104% | 80.5% | 
CC(C)=CCC/C(C)=C/CC/C(C)=C/CC[C@]1(C)CCc2c(CNCCc3ccc(O)cc3)c(O)c(C)c(C)c2O1 | 78.2% | 95% | 102% | 102% | 110% | 63.9% | 96.9% | 89.6% | 92.3% | 105% | 63% | 
CC(C)=CCC/C(C)=C/CC/C(C)=C/CC[C@]1(C)CCc2c3c(c(C)c(C)c2O1)OCN(CCc1ccc(O)cc1)C3 | 77.3% | 83.6% | 93.6% | 97.6% | 114% | 30.3% | 83.7% | 65.6% | 62.4% | 112% | 54.9% | 
COc1ccc(CCNCc2c(O)c(C)c(C)c3c2CC[C@@](C)(CC/C=C(\C)CC/C=C(\C)CCC=C(C)C)O3)cc1OC | 78.1% | 91.4% | 107% | 90.4% | 120% | 52.9% | 98% | 60.1% | 73.4% | 115% | 42% | 
CC(C)=CCC/C(C)=C/CC/C(C)=C/CC[C@]1(C)CCc2c3c(cc(C)c2O1)OCN(CCCCCCCCCCCCO)C3 | 97% | 79.9% | 64.3% | 90.9% | 106% | 67.1% | 98.7% | 61.1% | 48.2% | 86.9% | 47.4% | 
CC(C)=CCC/C(C)=C/CC/C(C)=C/CC[C@]1(C)CCc2c3c(cc(C)c2O1)OCN(CCCCCCCCO)C3 | -95.3% | 18.7% | 99% | -94.7% | -56.5% | -86.9% | -83.1% | -88.1% | 0.55% | -99% |  | GI50 (RXF 393): 0.551 µM; GI50 (CAKI-1): 4.07 µM; GI50 (OVCAR-5): 2.73 µM; GI50 (OVCAR-4): 0.585 µM; GI50 (SF-295): 1.02 µM; GI50 (HCT-15): 3 µM; GI50 (NCI-H522): 3.75 µM; GI50 (NCI-H322M): 5.13 µM; GI50 (HOP-92): 1.84 µM; GI50 [2]: 2.98 µM; GI50 (SR): 0.785 µM; GI50 (RPMI-8226): 1.22 µM; GI50 (HL-60(TB)): 1.03 µM
CC(C)=CCC/C(C)=C/CC/C(C)=C/CC[C@]1(C)CCc2c3c(cc(C)c2O1)OCN(CCCCCCCCCCO)C3 | 85.3% | 99.9% | 81.4% | 94.9% | 101% | 87.3% | 97.7% | 87.2% | 91.6% | 107% | 45.4% | 
CC(C)=CCC/C(C)=C/CC/C(C)=C/CC[C@]1(C)CCc2cc(O)c(C)c(C)c2O1 [GAMMA-TOCOTRIENOL] | 114% | 96.9% | 123% | 109% | 92.5% | 90% | 108% | 107% | 105% | 108% | 85% | 
CC(C)=CCC/C(C)=C/CC/C(C)=C/CC[C@]1(C)CCc2c3c(c(C)c(C)c2O1)OCN(CCCCCCCCCCO)C3 | 99.2% | 99.2% | 102% | 101% | 105% | 93.6% | 94.2% | 89.1% | 75.5% | 90% | 77.6% | 
COc1ccc(CCN2COc3c(C)c(C)c4c(c3C2)CC[C@@](C)(CC/C=C(\C)CC/C=C(\C)CCC=C(C)C)O4)cc1OC | 94.9% | 101% | 105% | 101% | 93.6% | 98.6% | 94.8% | 96.4% | 103% | 85.7% | 78.3% | 

— ChEMBL document CHEMBL2380254, “Optimization of tocotrienols as antiproliferative and antimigratory leads” (Eur J Med Chem, 2013)
